pKd, pKi: −log10 of the molar value.
What was measured:
[1] = target: T1, 5-hydroxytryptamine receptor 2A (Homo sapiens, UniProt P28223); assay: Binding affinity to human 5HT2A receptor expressed in human A549 cells; assay type: cell-based; conditions: for Bmax: tested as the 3H-labelled form
Method in brief: (§1)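 Incubated 60 min at 25 °C in 50 mM Tris, 4 mM MgCl2, pH 7.4, with 1% BSA. Nonspecific defined by 10 μM cinanserin; filtration and scintillation counting.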

[2] = target: T1, 5-hydroxytryptamine receptor 2A; assay: Binding affinity to human 5HT2A receptor expressed in human HEK293 cells; assay type: cell-based; conditions: for Bmax: tested as the 3H-labelled form; method in brief: as §1
[3] = target: 5-hydroxytryptamine receptor 2C (Homo sapiens, UniProt P28335); assay: Binding affinity to 5HT2C receptor
[4] = target: 5-hydroxytryptamine receptor 6 (Homo sapiens, UniProt P50406); assay: Binding affinity to 5HT6 receptor
Mu-type opioid receptor = Mu-type opioid receptor (Homo sapiens, UniProt P35372); assay: Binding affinity to mu opioid receptor
Histamine H1 receptor = Histamine H1 receptor (Homo sapiens, UniProt P35367); assay: Binding affinity to histamine H1 receptor
[5] = target: 5-hydroxytryptamine receptor 2B (Homo sapiens, UniProt P41595); assay: Binding affinity to 5HT2B receptor
[6] = target: Kappa-type opioid receptor (Homo sapiens, UniProt P41145); assay: Binding affinity to kappa opioid receptor
[7] = target: 5-hydroxytryptamine receptor 1A (Homo sapiens, UniProt P08908); assay: Binding affinity to 5HT1A receptor
D(3) dopamine receptor = D(3) dopamine receptor (Homo sapiens, UniProt P35462); assay: Binding affinity to dopamine D3 receptor
[8] = target: 5-hydroxytryptamine receptor 7 (Homo sapiens, UniProt P34969); assay: Binding affinity to 5HT7 receptor
Histamine H2 receptor = Histamine H2 receptor (Homo sapiens, UniProt P25021); assay: Binding affinity to histamine H2 receptor
[9] = target: 5-hydroxytryptamine receptor 1D (Homo sapiens, UniProt P28221); assay: Binding affinity to 5HT1D receptor
[10] = target: Alpha-1A adrenergic receptor (Homo sapiens, UniProt P35348); assay: Binding affinity to alpha 1A adrenergic receptor
[11] = target: Delta-type opioid receptor (Homo sapiens, UniProt P41143); assay: Binding affinity to delta opioid receptor
[12] = target: Sodium-dependent serotonin transporter (Homo sapiens, UniProt P31645); assay: Binding affinity to serotonin uptake transporter
[13] = target: 5-hydroxytryptamine receptor 5A (Homo sapiens, UniProt P47898); assay: Binding affinity to 5HT5A receptor
[14] = target: 5-hydroxytryptamine receptor 1B (Homo sapiens, UniProt P28222); assay: Binding affinity to 5HT1B receptor
D(2) dopamine receptor = D(2) dopamine receptor (Homo sapiens, UniProt P14416); assay: Binding affinity to dopamine D2 receptor
D(1A) dopamine receptor = D(1A) dopamine receptor (Homo sapiens, UniProt P21728); assay: Binding affinity to dopamine D1 receptor
[15] = target: 5-hydroxytryptamine receptor 3A (Homo sapiens, UniProt P46098); assay: Binding affinity to 5HT3 receptor
[16] = target: 5-hydroxytryptamine receptor 1E (Homo sapiens, UniProt P28566); assay: Binding affinity to 5HT1E receptor
D(1B) dopamine receptor = D(1B) dopamine receptor (Homo sapiens, UniProt P21918); assay: Binding affinity to dopamine D5 receptor
[17] = target: Muscarinic acetylcholine receptor M1 (Homo sapiens, UniProt P11229); assay: Binding affinity to muscarinic M1 receptor
[18] = target: Muscarinic acetylcholine receptor M2 (Homo sapiens, UniProt P08172); assay: Binding affinity to muscarinic M2 receptor
[19] = target: Muscarinic acetylcholine receptor M3 (Homo sapiens, UniProt P20309); assay: Binding affinity to muscarinic M3 receptor
[20] = target: Muscarinic acetylcholine receptor M4 (Homo sapiens, UniProt P08173); assay: Binding affinity to muscarinic M4 receptor
[21] = target: Muscarinic acetylcholine receptor M5 (Homo sapiens, UniProt P08912); assay: Binding affinity to muscarinic M5 receptor
Histamine H3 receptor = Histamine H3 receptor (Homo sapiens, UniProt Q9Y5N1); assay: Binding affinity to histamine H3 receptor
[22] = target: Sodium-dependent dopamine transporter (Homo sapiens, UniProt Q01959); assay: Binding affinity to dopamine uptake transporter
[23] = target: T1, 5-hydroxytryptamine receptor 2A; assay: Displacement of [3H]ketanserin from human 5HT2A receptor expressed in human A549 cells; assay type: cell-based
[24] = target: T1, 5-hydroxytryptamine receptor 2A; assay: Displacement of [3H]INBMeO from human 5HT2A receptor expressed in human A549 cells; assay type: cell-based
[25] = target: T1, 5-hydroxytryptamine receptor 2A; assay: Displacement of [3H]ketanserin from human 5HT2A receptor expressed in human HEK293 cells; assay type: cell-based
[26] = target: T1, 5-hydroxytryptamine receptor 2A; assay: Displacement of [3H]INBMeO from human 5HT2A receptor expressed in human HEK293 cells; assay type: cell-based

T1 sequence (P28223 whole entry): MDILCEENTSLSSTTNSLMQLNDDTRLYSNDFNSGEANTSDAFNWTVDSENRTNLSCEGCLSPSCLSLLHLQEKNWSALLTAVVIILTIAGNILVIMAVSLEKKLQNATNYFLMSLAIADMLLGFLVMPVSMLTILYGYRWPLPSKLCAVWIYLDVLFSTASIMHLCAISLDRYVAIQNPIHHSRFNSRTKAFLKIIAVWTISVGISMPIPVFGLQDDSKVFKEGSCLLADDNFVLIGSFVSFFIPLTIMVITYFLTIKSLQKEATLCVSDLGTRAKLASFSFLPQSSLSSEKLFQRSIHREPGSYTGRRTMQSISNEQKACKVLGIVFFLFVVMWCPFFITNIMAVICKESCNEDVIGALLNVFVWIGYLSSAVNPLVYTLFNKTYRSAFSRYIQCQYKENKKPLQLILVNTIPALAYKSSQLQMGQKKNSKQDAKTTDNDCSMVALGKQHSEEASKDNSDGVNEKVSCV
Chain of 5-hydroxytryptamine receptor 2C (P28335 whole entry): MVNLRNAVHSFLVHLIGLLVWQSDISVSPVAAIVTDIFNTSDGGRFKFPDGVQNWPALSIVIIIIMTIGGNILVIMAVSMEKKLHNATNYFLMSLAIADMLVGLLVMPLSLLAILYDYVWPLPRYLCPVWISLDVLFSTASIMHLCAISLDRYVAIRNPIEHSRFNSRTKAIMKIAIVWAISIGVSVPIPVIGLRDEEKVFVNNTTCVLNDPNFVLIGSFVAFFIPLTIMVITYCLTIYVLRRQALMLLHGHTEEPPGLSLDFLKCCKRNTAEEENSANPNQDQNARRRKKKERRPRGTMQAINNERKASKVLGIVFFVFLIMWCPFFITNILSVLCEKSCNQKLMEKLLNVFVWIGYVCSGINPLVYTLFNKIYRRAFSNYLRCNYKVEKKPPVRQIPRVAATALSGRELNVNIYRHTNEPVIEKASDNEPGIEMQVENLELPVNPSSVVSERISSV
Chain of Muscarinic acetylcholine receptor M3 (P20309 whole entry): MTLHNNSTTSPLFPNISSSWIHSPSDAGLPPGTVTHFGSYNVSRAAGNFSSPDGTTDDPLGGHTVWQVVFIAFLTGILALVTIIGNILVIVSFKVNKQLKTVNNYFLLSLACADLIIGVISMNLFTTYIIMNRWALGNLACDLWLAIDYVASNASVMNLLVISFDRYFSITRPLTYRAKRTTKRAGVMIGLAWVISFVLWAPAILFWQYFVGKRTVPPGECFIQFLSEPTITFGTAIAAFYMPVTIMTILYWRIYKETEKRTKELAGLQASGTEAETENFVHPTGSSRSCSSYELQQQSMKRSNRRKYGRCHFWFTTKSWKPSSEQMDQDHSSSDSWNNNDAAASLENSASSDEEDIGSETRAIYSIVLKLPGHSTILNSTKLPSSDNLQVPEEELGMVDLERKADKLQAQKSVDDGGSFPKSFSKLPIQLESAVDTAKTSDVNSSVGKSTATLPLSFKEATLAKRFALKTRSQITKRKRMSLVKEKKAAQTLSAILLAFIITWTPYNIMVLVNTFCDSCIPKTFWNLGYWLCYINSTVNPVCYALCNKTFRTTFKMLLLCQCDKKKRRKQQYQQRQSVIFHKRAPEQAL
Chain of Histamine H2 receptor (P25021 whole entry): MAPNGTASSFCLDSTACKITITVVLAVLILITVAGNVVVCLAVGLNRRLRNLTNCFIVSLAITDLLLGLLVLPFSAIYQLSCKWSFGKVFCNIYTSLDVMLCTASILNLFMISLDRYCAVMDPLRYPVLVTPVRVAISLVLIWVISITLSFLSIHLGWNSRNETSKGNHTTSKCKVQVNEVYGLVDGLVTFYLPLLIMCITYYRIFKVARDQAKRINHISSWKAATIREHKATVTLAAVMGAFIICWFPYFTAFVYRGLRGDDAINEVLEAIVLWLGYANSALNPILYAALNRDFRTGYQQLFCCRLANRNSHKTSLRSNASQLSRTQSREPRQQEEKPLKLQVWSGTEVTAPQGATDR
Chain of Mu-type opioid receptor (P35372 whole entry): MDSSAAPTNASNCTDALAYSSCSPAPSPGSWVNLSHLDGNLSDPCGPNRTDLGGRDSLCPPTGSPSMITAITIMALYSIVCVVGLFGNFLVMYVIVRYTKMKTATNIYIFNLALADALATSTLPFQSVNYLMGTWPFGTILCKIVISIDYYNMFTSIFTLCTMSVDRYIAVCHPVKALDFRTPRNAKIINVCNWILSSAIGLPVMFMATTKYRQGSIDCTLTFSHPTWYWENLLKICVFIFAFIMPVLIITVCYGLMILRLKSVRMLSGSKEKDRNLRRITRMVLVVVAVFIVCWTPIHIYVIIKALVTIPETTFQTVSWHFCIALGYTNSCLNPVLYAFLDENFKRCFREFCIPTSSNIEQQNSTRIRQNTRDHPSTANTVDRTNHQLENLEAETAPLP
Chain of D(2) dopamine receptor (P14416 whole entry): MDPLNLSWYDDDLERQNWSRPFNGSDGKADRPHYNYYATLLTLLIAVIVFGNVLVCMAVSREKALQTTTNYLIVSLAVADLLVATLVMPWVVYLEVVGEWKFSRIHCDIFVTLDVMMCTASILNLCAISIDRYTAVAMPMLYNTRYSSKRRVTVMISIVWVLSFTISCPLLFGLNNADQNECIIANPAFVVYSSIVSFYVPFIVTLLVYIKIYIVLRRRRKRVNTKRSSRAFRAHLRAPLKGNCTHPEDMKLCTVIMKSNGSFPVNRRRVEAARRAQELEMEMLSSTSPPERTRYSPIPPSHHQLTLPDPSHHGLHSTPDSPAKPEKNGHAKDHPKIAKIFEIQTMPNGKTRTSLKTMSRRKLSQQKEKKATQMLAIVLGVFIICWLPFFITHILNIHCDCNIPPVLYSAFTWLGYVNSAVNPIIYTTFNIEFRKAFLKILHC
Chain of Histamine H1 receptor (P35367 whole entry): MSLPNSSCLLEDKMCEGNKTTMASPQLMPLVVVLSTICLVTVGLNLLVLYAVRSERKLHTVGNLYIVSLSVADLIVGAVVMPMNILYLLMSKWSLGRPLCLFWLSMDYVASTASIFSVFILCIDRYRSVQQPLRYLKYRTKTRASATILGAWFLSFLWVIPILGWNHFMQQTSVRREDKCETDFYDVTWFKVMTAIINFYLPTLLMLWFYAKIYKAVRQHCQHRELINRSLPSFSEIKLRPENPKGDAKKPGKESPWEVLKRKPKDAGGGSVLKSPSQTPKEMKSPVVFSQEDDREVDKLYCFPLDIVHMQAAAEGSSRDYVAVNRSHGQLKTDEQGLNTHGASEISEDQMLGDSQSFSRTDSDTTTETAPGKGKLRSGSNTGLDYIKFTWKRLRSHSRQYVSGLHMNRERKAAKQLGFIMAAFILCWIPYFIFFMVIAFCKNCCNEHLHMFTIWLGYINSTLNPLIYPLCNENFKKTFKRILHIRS
Chain of Muscarinic acetylcholine receptor M2 (P08172 whole entry): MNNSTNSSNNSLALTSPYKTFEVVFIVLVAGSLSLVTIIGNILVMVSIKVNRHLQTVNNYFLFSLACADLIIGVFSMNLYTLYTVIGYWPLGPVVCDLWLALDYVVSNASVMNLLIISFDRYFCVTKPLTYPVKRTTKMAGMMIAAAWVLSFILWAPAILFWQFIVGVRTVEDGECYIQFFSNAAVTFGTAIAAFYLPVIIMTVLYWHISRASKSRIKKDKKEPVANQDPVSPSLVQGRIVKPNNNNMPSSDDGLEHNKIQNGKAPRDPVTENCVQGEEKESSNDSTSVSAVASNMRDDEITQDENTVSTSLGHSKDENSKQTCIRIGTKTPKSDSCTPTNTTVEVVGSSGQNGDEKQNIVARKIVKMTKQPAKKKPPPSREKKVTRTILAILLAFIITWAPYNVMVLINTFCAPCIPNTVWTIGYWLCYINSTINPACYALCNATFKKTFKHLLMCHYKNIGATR
Chain of 5-hydroxytryptamine receptor 6 (P50406 whole entry): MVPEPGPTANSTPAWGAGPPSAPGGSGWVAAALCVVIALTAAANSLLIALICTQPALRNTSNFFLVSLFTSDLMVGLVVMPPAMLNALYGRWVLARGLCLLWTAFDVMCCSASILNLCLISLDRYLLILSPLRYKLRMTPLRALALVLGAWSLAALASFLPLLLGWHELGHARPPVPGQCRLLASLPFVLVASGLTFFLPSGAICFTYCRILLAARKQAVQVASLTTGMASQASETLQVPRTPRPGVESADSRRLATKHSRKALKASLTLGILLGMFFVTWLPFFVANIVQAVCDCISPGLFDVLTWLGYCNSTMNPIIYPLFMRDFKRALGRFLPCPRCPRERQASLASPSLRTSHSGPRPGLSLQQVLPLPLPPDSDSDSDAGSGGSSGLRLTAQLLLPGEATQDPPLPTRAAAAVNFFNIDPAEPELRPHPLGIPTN
Chain of Muscarinic acetylcholine receptor M4 (P08173 whole entry): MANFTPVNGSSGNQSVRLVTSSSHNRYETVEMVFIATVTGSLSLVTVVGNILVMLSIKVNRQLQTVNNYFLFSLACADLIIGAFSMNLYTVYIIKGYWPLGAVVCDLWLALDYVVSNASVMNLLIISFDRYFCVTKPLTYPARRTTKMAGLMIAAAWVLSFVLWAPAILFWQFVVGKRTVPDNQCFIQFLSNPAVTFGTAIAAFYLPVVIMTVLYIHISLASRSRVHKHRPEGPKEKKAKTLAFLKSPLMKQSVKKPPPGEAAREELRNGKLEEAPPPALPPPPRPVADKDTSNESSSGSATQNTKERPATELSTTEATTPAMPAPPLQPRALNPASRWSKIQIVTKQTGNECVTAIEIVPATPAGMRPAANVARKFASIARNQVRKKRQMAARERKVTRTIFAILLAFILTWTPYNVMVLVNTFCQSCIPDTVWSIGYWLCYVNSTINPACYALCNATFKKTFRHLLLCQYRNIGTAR
Chain of Delta-type opioid receptor (P41143 whole entry): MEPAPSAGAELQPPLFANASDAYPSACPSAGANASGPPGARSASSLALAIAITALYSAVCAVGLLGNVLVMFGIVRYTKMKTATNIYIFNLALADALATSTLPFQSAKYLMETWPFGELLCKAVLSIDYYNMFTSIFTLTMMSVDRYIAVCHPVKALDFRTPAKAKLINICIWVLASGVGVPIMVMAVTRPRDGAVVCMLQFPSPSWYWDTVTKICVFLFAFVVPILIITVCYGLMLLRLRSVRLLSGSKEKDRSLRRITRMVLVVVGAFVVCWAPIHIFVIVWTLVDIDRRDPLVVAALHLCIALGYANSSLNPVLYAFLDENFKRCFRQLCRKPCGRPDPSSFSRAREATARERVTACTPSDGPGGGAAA

## O=C(c1ccc(F)cc1)C1CCN(CCn2c(=O)[nH]c3ccccc3c2=O)CC1
[1]
  Bmax: 890 fmol/mg
[2]
  Bmax: 3260 fmol/mg

## [3H]C([3H])([3H])Oc1cc(I)c(OC)cc1CCNCc1ccccc1OC([3H])([3H])[3H]
[3]
  pKi: 8.70
[4]
  pKi: 7.14
Mu-type opioid receptor
  pKi: 7.09
Histamine H1 receptor
  pKi: 6.72
[5]
  pKi: 6.64
[6]
  pKi: 6.54
[7]
  pKi: < 6.30
D(3) dopamine receptor
  pKi: < 6.30
[8]
  pKi: < 6.30
Histamine H2 receptor
  pKi: < 6.30
[9]
  pKi: < 6.30
[10]
  pKi: < 6.30
[11]
  pKi: < 6.30
[12]
  pKi: < 6.30
[13]
  pKi: < 6.30
[14]
  pKi: < 6.30
D(2) dopamine receptor
  pKi: < 6.30
D(1A) dopamine receptor
  pKi: < 6.30
[15]
  pKi: < 6.30
[16]
  pKi: < 6.30
D(1B) dopamine receptor
  pKi: < 6.30
[17]
  pKi: < 6.30
[18]
  pKi: < 6.30
[19]
  pKi: < 6.30
[20]
  pKi: < 6.30
[21]
  pKi: < 6.30
Histamine H3 receptor
  pKi: < 6.30
[22]
  pKi: < 6.30
[1]
  pKd: 10.01
[2]
  pKd: 9.82

## CN(C)CCCSc1ccccc1NC(=O)/C=C/c1ccccc1 [CINANSERIN]
[23]
  pKi: 7.77
[24]
  pKi: 7.62
[25]
  pKi: 7.89
[26]
  pKi: 7.66

## COc1cc(CCNCc2ccccc2OC)c(OC)cc1I
[1]
  Bmax: 480 fmol/mg
[2]
  Bmax: 2210 fmol/mg
